Laboratory results published in publication PMC2834874 (Bioorganic & medicinal chemistry letters, 2010).

Key:
Type in all cases: cell-based
[1] = biological target: T1, M1 (Homo sapiens, UniProt P11229); assay: ACh CRC fold-shift experiments, calcium mobilization in M1 CHO cells
T1 sequence (P11229 1-460): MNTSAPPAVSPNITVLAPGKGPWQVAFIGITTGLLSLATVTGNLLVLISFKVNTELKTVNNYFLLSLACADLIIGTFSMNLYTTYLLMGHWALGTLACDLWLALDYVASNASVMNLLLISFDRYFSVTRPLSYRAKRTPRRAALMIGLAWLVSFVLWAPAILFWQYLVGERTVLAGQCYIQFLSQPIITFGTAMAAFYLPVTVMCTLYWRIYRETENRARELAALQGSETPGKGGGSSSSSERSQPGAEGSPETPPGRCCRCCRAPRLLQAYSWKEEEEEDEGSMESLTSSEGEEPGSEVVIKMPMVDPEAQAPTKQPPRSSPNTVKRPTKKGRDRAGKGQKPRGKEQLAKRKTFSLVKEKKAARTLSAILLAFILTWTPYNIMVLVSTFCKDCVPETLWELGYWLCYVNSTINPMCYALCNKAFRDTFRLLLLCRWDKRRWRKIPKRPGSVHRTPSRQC
Outline: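 ACh concentration-response curve run alone and with the test compound at 10 μM or 30 μM. Intracellular calcium mobilization measured in CHO cells expressing M1. The fold leftward shift of the ACh curve is taken, and intrinsic allosteric agonism is recorded from the response to compound alone. Values are means of at least three independent determinations.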

[2] = biological target: M3 (Homo sapiens, UniProt P20309); assay: Potentiation of ~EC20 ACh, calcium mobilization in M3 CHO cells
Sequence of M3 (P20309 whole entry): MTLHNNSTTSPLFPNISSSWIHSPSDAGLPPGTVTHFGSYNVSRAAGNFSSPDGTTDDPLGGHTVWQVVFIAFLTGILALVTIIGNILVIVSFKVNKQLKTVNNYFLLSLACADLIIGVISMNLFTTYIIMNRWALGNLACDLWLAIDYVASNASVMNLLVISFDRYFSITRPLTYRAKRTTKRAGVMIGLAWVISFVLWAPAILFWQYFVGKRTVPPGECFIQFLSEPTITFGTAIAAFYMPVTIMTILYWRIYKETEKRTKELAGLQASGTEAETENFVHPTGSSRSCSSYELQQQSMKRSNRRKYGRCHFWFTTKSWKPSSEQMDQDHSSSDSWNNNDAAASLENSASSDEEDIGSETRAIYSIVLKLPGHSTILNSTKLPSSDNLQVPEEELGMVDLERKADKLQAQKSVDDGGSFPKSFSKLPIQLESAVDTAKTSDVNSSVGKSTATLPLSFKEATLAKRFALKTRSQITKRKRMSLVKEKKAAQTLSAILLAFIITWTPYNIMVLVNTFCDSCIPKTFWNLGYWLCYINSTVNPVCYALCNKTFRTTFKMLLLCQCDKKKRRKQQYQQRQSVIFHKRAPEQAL
Outline: (§1)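 Potentiation of an ~EC20 ACh response read as intracellular calcium mobilization in CHO cells expressing single receptor subtypes. M2 and M4 lines are co-transfected with chimeric Gqi5 to couple to calcium, while M3 and M5 lines are used directly. Data are means of independent determinations.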

[3] = biological target: T2, M5 (Homo sapiens, UniProt P08912); assay: Potentiation of ~EC20 ACh, calcium mobilization in M5 CHO cells
T2 sequence (P08912 1-532): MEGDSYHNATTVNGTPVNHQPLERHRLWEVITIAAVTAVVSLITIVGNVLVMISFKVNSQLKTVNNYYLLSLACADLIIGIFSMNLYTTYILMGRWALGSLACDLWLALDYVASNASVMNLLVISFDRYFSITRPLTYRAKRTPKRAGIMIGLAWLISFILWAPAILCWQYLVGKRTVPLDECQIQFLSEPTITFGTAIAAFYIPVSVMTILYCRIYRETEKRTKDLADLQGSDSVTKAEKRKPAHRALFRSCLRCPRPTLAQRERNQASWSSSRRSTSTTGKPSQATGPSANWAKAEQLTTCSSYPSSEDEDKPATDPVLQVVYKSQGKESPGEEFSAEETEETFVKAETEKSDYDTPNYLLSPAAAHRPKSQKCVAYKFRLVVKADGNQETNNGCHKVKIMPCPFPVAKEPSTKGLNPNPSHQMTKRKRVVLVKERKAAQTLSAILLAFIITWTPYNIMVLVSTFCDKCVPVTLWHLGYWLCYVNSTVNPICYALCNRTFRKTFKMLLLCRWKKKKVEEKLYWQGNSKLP
Outline: as §1

[4] = biological target: T1, M1; settings: M1 EC50 ratio
[5] = biological target: T3, M2 (Homo sapiens, UniProt P08172); assay: Potentiation of ~EC20 ACh, calcium mobilization in M2/Gqi5 CHO cells; settings: up to 30 μM
T3 sequence (P08172 1-466): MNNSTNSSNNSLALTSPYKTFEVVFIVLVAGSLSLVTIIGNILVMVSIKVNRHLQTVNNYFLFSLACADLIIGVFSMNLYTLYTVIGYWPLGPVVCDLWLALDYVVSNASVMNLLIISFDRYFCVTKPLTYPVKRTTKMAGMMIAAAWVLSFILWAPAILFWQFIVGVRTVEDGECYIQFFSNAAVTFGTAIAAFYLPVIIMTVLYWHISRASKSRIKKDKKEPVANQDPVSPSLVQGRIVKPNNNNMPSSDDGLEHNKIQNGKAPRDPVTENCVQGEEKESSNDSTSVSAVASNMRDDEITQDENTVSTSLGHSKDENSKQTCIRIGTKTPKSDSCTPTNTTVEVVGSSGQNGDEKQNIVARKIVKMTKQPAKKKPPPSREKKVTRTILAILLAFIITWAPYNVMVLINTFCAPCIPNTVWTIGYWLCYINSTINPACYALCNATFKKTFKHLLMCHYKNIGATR
Outline: as §1

[6] = biological target: T4, M4 (Homo sapiens, UniProt P08173); assay: Potentiation of ~EC20 ACh, calcium mobilization in M4/Gqi5 CHO cells; settings: up to 30 μM
T4 sequence (P08173 1-479): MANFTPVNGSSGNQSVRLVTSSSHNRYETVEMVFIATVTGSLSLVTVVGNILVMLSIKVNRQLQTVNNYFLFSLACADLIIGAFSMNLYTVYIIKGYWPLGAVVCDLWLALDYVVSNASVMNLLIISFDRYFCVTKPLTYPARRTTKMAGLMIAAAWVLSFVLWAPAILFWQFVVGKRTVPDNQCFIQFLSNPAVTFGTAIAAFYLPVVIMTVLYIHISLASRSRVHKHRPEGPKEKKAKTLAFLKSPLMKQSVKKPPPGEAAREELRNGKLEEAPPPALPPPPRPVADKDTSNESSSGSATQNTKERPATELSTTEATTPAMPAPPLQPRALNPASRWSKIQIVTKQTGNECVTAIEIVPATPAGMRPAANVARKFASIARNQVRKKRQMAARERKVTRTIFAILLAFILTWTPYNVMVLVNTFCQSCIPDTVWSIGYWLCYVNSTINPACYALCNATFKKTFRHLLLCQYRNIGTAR
Outline: as §1

Fold-shift of the ACh CRC at M5 ([1]; 10 μM compound) | intrinsic allosteric agonism ([1]; M1 fold-shift experiment, at 30 μM) [%] | selectivity versus M3 ([2]; CRC in presence of ~EC20 ACh) | selectivity versus M5 ([3]; CRC in presence of ~EC20 ACh) | Fold-shift of the ACh CRC at M5 ([1]; 30 μM compound) | increase in potency over VU0365137 (9a) [4] | activation of M3 ([2]; up to 30 μM) | activation of M5 ([3]; up to 30 μM) | activation of M2 [5] | activation of M4 [6] | Compound
approximately 5 fold | ~30 | good selectivity | good selectivity | – | – | – | – | – | – | Cn1cc(-c2ccc(CN3C(=O)C(=O)c4ccccc43)cc2)cn1 [Compound 9a]
– | – | – | – | approximately 3 fold | three-fold increase | minimal/no activation | minimal/no activation | minimal/no activation | minimal/no activation | Cn1cc(-c2ccc(CN3C(=O)C(=O)c4ccccc43)c(F)c2)cn1 [Compound 12a]
